Key:
[1] = Solubility of the compound in 15% DMSO; format: physicochemical
[2] = Cytotoxicity against human HUVEC cells assessed as cell viability at 9 to 150 uM measured after 48 hrs by MTT assay relative to control; format: cell-based; details: read-out: Activity
Procedure, shortened: (§1)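 Hep3B and HUVEC cells were grown in high-glucose medium with 10% heat-inactivated FBS and 2 mM glutamine at 37 °C in 5% CO2. Cells were seeded at 5x10^4 per well and left 24 h to attach. They were then exposed for 48 h to 150, 75, 39, 19 and 9 µM, with 1% DMSO as vehicle control. Viability was read by MTT at 550 nm as (OD sample/OD control)×100.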

Putative nitroreductase [3] = molecular target: T1, Putative nitroreductase (Staphylococcus saprophyticus subsp. saprophyticus (strain ATCC 15305 / DSM20229 / NCIMB 8711 / NCTC 7292 / S-41), UniProt Q4A0P1); assay: Substrate activity at Staphylococcus saprophyticus nitroreductase expressed in Escherichia coli assessed as retention time in the presence of NADPH at 100 uM by HPLC analysis (0 to 5 mins at 20% ACN, 25 to 35 min at 80% ACN, 40 to 45 min at 20% ACN); format: ADME
T1 sequence (Q4A0P1 whole entry): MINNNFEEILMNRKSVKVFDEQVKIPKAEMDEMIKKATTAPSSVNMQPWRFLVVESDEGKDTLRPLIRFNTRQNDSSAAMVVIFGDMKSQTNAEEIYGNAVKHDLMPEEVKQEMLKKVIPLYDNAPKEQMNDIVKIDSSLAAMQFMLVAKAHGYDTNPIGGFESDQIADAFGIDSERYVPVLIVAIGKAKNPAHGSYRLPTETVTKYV

PC-3 [4] = assay: Cytotoxicity against human PC3 cells assessed as reduction in cell viability measured after 48 hrs in presence of Staphylococcus saprophyticus nitroreductase and NADH by SRB assay; format: cell-based; details: PC-3, 48 h
Procedure, shortened: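 Prodrug at 180, 18 or 1.8 nM was premixed with Ssap-NtrB (31 µg/mL final) and NADH (600 µM final; 900 µM for CB1954) in 25 mM Tris-HCl pH 7.5, then added for 48 h under aerobic conditions. Cells were fixed with 12.5% TCA, stained with SRB and read at 492 nm, in triplicate.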

Putative nitroreductase [5] = molecular target: T1, Putative nitroreductase; assay: Substrate activity at Staphylococcus saprophyticus nitroreductase expressed in Escherichia coli assessed as retention time […] at 100 uM by HPLC analysis (0 to 5 mins at 20 % ACN, 15 to 22 min at 80% ACN, 27-32 AT 20% ACN); format: ADME
[6] = Cytotoxicity against human Hep3B cells assessed as cell viability at 9 to 150 uM measured after 48 hrs by MTT assay relative to control; format: cell-based, Hep 3B2; details: read-out: Activity; procedure, shortened: as §1
[7] = Cytotoxicity against human PC3 cells assessed as cell viability at 9 to 150 uM measured after 48 hrs by MTT assay relative to control; format: cell-based, PC-3; details: read-out: Activity
Procedure, shortened: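 They were treated for 48 h at 9, 18, 39, 78 and 150 µM, with 1% DMSO as vehicle control. Viability was read by MTT at 550 nm.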

PC-3 [8] = assay: Cytotoxicity in human PC3 cells assessed as reduction in cell viability at 180 nM measured after 48 hrs by SRB assay; format: cell-based; details: pc-3, 48 h, 0.18 µM
Procedure, shortened: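 They were exposed for 48 h to prodrug alone at 180 nM final, without enzyme or NADH, with 25 mM Tris-HCl as vehicle control. Cells were fixed with 12.5% TCA for 1 h at 4 °C, stained with 0.4% SRB and read at 492 nm as % cell survival, in triplicate.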

Putative nitroreductase [9] = molecular target: T1, Putative nitroreductase; assay: Prodrug conversion assessed Staphylococcus saprophyticus nitroreductase expressed in Escherichia coli-mediated PP (4-(hydroxyamino)phenyl)(piperidin-1-yl)methanone metabolite formation by measuring retention time of metabolite at 100 uM incubated for 15 mins by HPLC analysis; format: ADME; details: 0.25 h
Procedure, shortened: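 Recombinant Ssap-NtrB, Ni-column purified, was used at 2.5 µg/mL. Substrate at 100 µM was reacted with 200 µM NADH in 25 mM Tris/Cl pH 7.5 with 10% DMSO at 25 °C for 15 min. The reaction was stopped 1:1 with cold acetonitrile and run on C18 RP-HPLC at 1 mL/min with a 20–80% ACN gradient. Peaks were detected at 254 and 340 nm.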

[10] = molecular target: T2, Staphylococcus saprophyticus nitroreductase (Staphylococcus saprophyticus subsp. saprophyticus (strain ATCC 15305 / DSM20229 / NCIMB 8711 / NCTC 7292 / S-41), UniProt Q4A0P1); assay: Substrate activity at Staphylococcus saprophyticus nitroreductase expressed in Escherichia coli assessed as half life […] at 100 uM by HPLC analysis (0 to 5 mins at 20 % ACN, 15 to 22 min at 80% ACN, 27-32 AT 20% ACN); format: ADME
T2 sequence (Q4A0P1 whole entry): T1 sequence (Q4A0P1 whole entry)

[11] = molecular target: T2, Staphylococcus saprophyticus nitroreductase; assay: Substrate activity at Staphylococcus saprophyticus nitroreductase expressed in Escherichia coli assessed as half life […] at 100 uM by HPLC analysis (0 to 5 mins at 20% ACN, 25 to 35 min at 80% ACN, 40 to 45 min at 20% ACN); format: ADME
[12] = molecular target: T3, Oxygen-insensitive NAD(P)H nitroreductase (Escherichia coli K-12, UniProt P38489); assay: Substrate activity at Escherichia coli nitroreductase nfsB assessed as ratio of Kcat/Km up to 80 mM using NADH as cofactor relative to CB1954/NfsB; format: ADME
T3 sequence (P38489 whole entry): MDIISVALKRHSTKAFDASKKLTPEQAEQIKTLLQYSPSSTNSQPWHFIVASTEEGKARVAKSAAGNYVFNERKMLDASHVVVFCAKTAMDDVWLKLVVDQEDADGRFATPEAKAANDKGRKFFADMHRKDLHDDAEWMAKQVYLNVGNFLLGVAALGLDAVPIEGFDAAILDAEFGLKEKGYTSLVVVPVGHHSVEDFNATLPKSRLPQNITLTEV

Putative nitroreductase [13] = molecular target: T1, Putative nitroreductase; assay: Substrate activity at Staphylococcus saprophyticus nitroreductase expressed in Escherichia coli assessed as retention time […] at 150 uM by HPLC analysis (0 to 5 mins at 20 % ACN, 15 to 22 min at 80% ACN, 27-32 AT 20% ACN); format: ADME
[14] = molecular target: T2, Staphylococcus saprophyticus nitroreductase; assay: Substrate activity at Staphylococcus saprophyticus nitroreductase expressed in Escherichia coli assessed as half life […] at 150 uM by HPLC analysis (0 to 5 mins at 20 % ACN, 15 to 22 min at 80% ACN, 27-32 AT 20% ACN); format: ADME

SMILES | solubility [1] | viability at 48 h, up to 150 µM [2] [%] | Retention_time (Putative nitroreductase [3]) [min] | IC50 (PC-3 [4]) [µM] | Retention_time (Putative nitroreductase [5]) [min] | viability at 48 h, up to 150 µM [6] [%] | viability at 48 h, up to 150 µM [7] [%] | Activity (PC-3 [8]) | Retention time (Putative nitroreductase [9]) [min] | half-life [10] [min] | half-life at 100 µM [11] [min] | fold change (FC) [12] | Retention_time (Putative nitroreductase [13]) [min] | half-life [14] [min]
O=C(Nc1cccc(NC(=O)c2ccc([N+](=O)[O-])cc2)c1)c1ccc([N+](=O)[O-])cc1 | Soluble | > 80 | 21.98 | 0.0334 | 21.88 | > 80 | > 80 | Non-Toxic | – | – | – | – | – | –
O=C(c1ccc([N+](=O)[O-])cc1)N1CCOCC1 | Soluble | > 80 | – | 0.00181 | 15.17 | > 80 | > 80 | Non-Toxic | 16 | < 15 | – | – | – | –
O=C(c1ccc([N+](=O)[O-])cc1)N1CCN(C(=O)c2ccc([N+](=O)[O-])cc2)CC1 | Soluble | > 80 | 17.6 | 0.018 | 17.28 | > 80 | 51 to 80 | Non-Toxic | – | – | < 85.2 | – | – | –
CS(=O)(=O)OCCN(CCBr)c1c(C(=O)NCCO)cc([N+](=O)[O-])cc1[N+](=O)[O-] | – | – | – | – | – | – | – | – | – | – | – | 2.32 | – | –
CCN(C(C)=O)c1cc([N+](=O)[O-])ccc1Br | – | > 80 | – | 12.6 | 15.18 | > 80 | > 80 | Non-Toxic | – | < 6 | – | – | – | –
CC(=O)Nc1cc([N+](=O)[O-])cc([N+](=O)[O-])c1 | – | > 80 | – | 10.7 | – | > 80 | > 80 | Non-Toxic | – | – | – | – | 14.4 | < 6
O=C(Nc1ccccc1NC(=O)c1ccc([N+](=O)[O-])cc1)c1ccc([N+](=O)[O-])cc1 | Soluble | > 80 | 22.08 | 0.0143 | 21.38 | > 80 | > 80 | Non-Toxic | – | – | < 192 | – | – | –
O=C(Nc1ccc(NC(=O)c2ccc([N+](=O)[O-])cc2)cc1)c1ccc([N+](=O)[O-])cc1 | Soluble | > 80 | – | – | 16.61 | 51 to 80 | > 80 | – | – | – | – | – | – | –

— ChEMBL document CHEMBL4393661, “PRODRUGS FOR NITROREDUCTASE BASED CANCER THERAPY- 2: Novel amide/Ntr combinations targeting PC3 cancer cells” (Eur J Med Chem, 2019)
